Drawing on PubChem BioAssay AID463073 (The Scripps Research Institute Molecular Screening Center, 2010), this text covers inhibition for 59 molecules.

The whole screen tested about 2,000 compounds, of which about 10 (0.5%) were called active. The sample holds actives, similar compounds and a random draw of the others, so the mix is not that of the screen.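 How the source made its calls: active means inhibition above 30%; inactive means the rest.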

Sequence of Protein-arginine deiminase type-4 (Homo sapiens) (Q9UM07 whole entry, looked up): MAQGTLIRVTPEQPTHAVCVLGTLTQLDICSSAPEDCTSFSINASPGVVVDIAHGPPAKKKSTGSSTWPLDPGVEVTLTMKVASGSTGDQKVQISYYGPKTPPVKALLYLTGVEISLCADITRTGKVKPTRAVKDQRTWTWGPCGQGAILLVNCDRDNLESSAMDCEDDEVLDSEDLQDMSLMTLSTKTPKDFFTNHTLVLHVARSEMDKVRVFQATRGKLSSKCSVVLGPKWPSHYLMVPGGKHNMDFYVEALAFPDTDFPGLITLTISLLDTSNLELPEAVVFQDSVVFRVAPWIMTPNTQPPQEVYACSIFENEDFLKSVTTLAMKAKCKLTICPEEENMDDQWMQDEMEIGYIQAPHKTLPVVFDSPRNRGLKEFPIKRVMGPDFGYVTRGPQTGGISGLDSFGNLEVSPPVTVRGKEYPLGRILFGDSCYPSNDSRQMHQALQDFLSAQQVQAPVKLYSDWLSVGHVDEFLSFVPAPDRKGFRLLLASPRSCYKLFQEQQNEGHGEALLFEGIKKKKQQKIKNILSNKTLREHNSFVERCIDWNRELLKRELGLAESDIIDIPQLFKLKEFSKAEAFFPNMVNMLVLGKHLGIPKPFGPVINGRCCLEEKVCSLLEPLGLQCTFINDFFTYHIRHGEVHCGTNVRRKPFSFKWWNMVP

In this experiment the target is Protein-arginine deiminase type-4 (Homo sapiens) (UniProt Q9UM07). The experiment is described as follows: human PAD4 inhibitors, primary screen, biochemical, fluorescence polarization (AID 463073).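 Further: 0% = PAD4 with DMSO and 100% = wells lacking PAD4.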 Conditions: recombinant PAD4, RFA probe fluorescence polarization; at 5 µM; stronger effect = higher value. In a few lines:
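system = recombinant PAD4 | amount = PAD4 at 2 µM in dispensed buffer, before additions | incubation = 30 min 25 °C preincubation, 5 h 37 °C labeling | measured by = FP, ex 525 nm, em 598 nm | replication = single well per compound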
With `C=CCc1cccc2cc(C(=O)Nc3ccc(CC(=O)O)cc3)c(=O)oc12`, the inhibition is -4.46% (inactive).
Under `O=P(c1ccccc1)(c1ccccc1)c1nc(-c2ccc(Cl)cc2)oc1N1CCOCC1` stands 4.58% (inactive); under `Cc1ccccc1NC(=O)C1c2ccccc2Oc2ccccc21`, -0.73% (inactive); under `COc1ccc(-c2[nH]ncc2CN(C)C(C)c2ccon2)c(OC)c1` (centres undefined), 4.74% (inactive).
In the case of `Cn1c(=O)[nH]c2nnc(-c3ccc(Cl)c(Cl)c3)nc2c1=O` it was 4.18% (inactive); in that of `COc1cc(C2Nc3ccccc3NC3=C2C(=O)CC(c2ccc(OC)c(OC)c2)C3)ccc1O` (centres undefined), -5.4% (inactive).
Regarding `CCOC(=O)C1C(=O)CC(C)(O)C(C(=O)OCC)C1/C=C/c1ccccc1` (centres undefined), the inhibition is 0.16% (inactive).
In the case of `COC(=O)[C@H]1[C@H]2C[C@@H]3c4[nH]c5cc(OC)ccc5c4CCN3C[C@H]2C[C@@H](OC(=O)c2ccc(N)cc2)[C@@H]1OC` it was 6.06% (inactive); in that of `O=C1OC(Nc2ccc3c(c2)OCO3)c2ccccc21` (centres undefined), 3.54% (inactive); in that of `NC[C@H]1O[C@H](O[C@H]2[C@H](O)[C@@H](O[C@H]3O[C@H](CO)[C@@H](O)[C@H](N)[C@H]3O)[C@H](N)C[C@@H]2N)[C@H](N)C[C@@H]1O`, 0.78% (inactive).
Under `c1ccc(Nc2ccccn2)nc1` stands -4.7% (inactive); under `CCSC(=O)CCCCCCCCCCCO`, 3.34% (inactive); under `COC(=O)c1ccc(CC(=O)c2ccc(O)cc2O)o1`, 4.18% (inactive).
As to `Cc1ccc(SCC(=O)Nc2nccs2)cc1`, the inhibition was -3.72% (inactive).
Turning to `O=C1NCC2=C1C(c1ccccc1)Nc1ccccc1N2` (centres undefined), the inhibition is 58.3% (active).
Under `COc1ccc(N2C(=O)[C@@H]3[C@H](C2=O)[C@H]2c4ccccc4C=CN2[C@@H]3C(C)=O)cc1` stands 37.2% (active); under `CCc1cc2c(C)cc(=O)oc2cc1OC(=O)C1CCCN1C(=O)OC(C)(C)C` (centres undefined), 1.27% (inactive).
Under `Cc1ccsc1/C=C/C1=NCCCN1C` stands 1.68% (inactive); under `O=C1OC(c2ccccc2)=C/C1=C/c1cccs1`, -2.45% (inactive).
In the case of `NC(=O)[C@@H]1[C@@H]2C(=O)N(c3ccc(F)cc3)C(=O)[C@@H]2[C@H]2C=Cc3ccccc3N21` it was -1.24% (inactive); in that of `Cc1ncc([N+](=O)[O-])n1CCO`, -2.21% (inactive); in that of `O=C(O)CCSCCC(=O)O`, -2.7% (inactive).
As for `COc1ccc(N2C(=O)C3CCCN3C2=O)cc1` (centres undefined), the inhibition is 4.89% (inactive).
Under `Cc1[nH]c2ccccc2c1C(=O)CN1CCCC1` stands -1.81% (inactive); under `CC1(C)Cc2nc3oc4c(NCc5ccccc5)ncnc4c3cc2CO1`, 1.79% (inactive); under `COC(=O)[C@@H](N)CS`, 2.39% (inactive).
In the case of `CC(=O)CCc1c(C)c2cccc(C)c2[nH]c1=O` it was 2.48% (inactive); in that of `Cc1cccc(C)c1NS(=O)(=O)c1ccc(NC(=O)c2ccc(Cl)c([N+](=O)[O-])c2)cc1`, 5.98% (inactive); in that of `COc1ccc(CC(=O)NCC2(c3ccc(OC)c(OC)c3)CCOCC2)cc1`, 2.08% (inactive).
In the case of `O=C(O)CCn1c(=S)n(CCC(=O)O)c2ccccc21`, the inhibition was 3.98% (inactive).
In the case of `COc1cc2c(cc1OC)C(c1ccccc1)=NCC2` it was 3.38% (inactive).
In the case of `COc1cc(OC)c2c(C)c(Cl)c(=O)oc2c1` it was 5.74% (inactive).
Under `CC(=O)Oc1ccc(C2OC(=O)c3ccccc3N2C(C)=O)cc1` (centres undefined) stands 4.61% (inactive).
With `COc1ccc(C(=O)[C@H]2[C@H]3C(=O)N(c4ccccc4)C(=O)[C@H]3C3C=CC=NN32)cc1` (some centres undefined), the inhibition was 2.34% (inactive).
Consider `O=C1C2CC=C(Cl)CC2C(=O)N1CCc1c[nH]c2ccccc12` (centres undefined), for which the inhibition is -0.53% (inactive).
Under `CCOC(=O)c1cccc(C(=O)OCC)n1` stands -2.55% (inactive); under `O=C1Cc2ccccc2C(c2ccccc2)N1` (centres undefined), 0.84% (inactive); under `COC(=O)C1[C@H]2C(=O)N(Cc3cccs3)C[C@]23C=C[C@H]1O3` (some centres undefined), 2.54% (inactive).
Under `COc1ccc2[nH]cc(C(=O)CCl)c2c1` stands 2.86% (inactive); under `Cc1cccc(Oc2coc3cc(OC(=O)c4cncc(Br)c4)ccc3c2=O)c1`, 26.8% (inactive); under `COc1ccc(NC(=S)N2CCN(CCN3C(=O)c4cccc5cccc(c45)C3=O)CC2)cc1`, 2.54% (inactive).
Under `COC(=O)C1=NN(C(=O)c2cccc(Br)c2)C(O)(c2ccc(Cl)cc2)C1` (centres undefined) stands -1.03% (inactive).
With `CC(C)C(=O)Nc1c(O)c2ccccc2[nH]c1=O`, the inhibition was -3.74% (inactive).
Under `C/C=C(/C(=C/C)c1ccc(O)cc1)c1ccc(O)cc1` stands 0.21% (inactive).
Turning to `COC(=O)c1[nH]c2ccc(C)cc2c1NC(=O)CN1CCc2cc(OC)c(OC)cc2C1`, the inhibition is 0.78% (inactive).
In the case of `C#C[C@]1(O)CC[C@H]2[C@@H]3CCC4=C(CCC(=O)C4)[C@H]3CC[C@@]21C` it was 0.19% (inactive); in that of `CCOC(=O)C1NN=C(C(=O)c2ccccc2)C1c1ccc(Cl)cc1` (centres undefined), 1.88% (inactive).
In the case of `Clc1ccc2c(c1)[C@H]1OCC[C@H]1[C@@H](c1ccco1)N2`, the inhibition is 1.39% (inactive).
In the case of `COc1ccc2c(c1OC)C(=O)OC2C1c2c(cc3c(c2OC)OCO3)CCN1C` (centres undefined), the inhibition was 7.1% (inactive).
As to `CC(C)NC(=O)c1ccc(C(C)C)cc1`, the inhibition is -2.74% (inactive).
In the case of `CC(C)Cc1cc(C(=O)N2CCC(N3CCC(C(=O)N4CCCC4)CC3)CC2)n[nH]1` it was 1.19% (inactive); in that of `COc1ccc(N2CCN(C(=S)NCc3ccccc3)CC2)cc1`, -1.38% (inactive); in that of `Nc1nnc(CSCc2ccc(Cl)cc2Cl)s1`, 3.81% (inactive).
In the case of `CCOc1ccc2nc(N/C(N)=N/S(C)(=O)=O)nc(C)c2c1` it was -1.87% (inactive); in that of `O=C(NCc1ccc2c(c1)OCO2)c1ccc2c(c1)OCCO2`, 2.19% (inactive).
Under `Cc1c(O)c(=O)ccn1C` stands 4.09% (inactive).
As for `Cc1ccnc(NS(=O)(=O)c2ccc(N)cc2)n1`, the inhibition was 1.25% (inactive).
Consider `CCCCC/C=C\C[C@H](O)/C=C/c1cccc(C[C@H](O)CCCCO)n1`, for which the inhibition is 4.29% (inactive).
In the case of `CN1C(=O)C(O)(CC(=O)c2ccccc2O)c2cc(Br)ccc21` (centres undefined) it was -1.81% (inactive).
